Reference: ChEMBL document CHEMBL3286187, “Synthesis, antibacterial and antitubercular activities of benzimidazole bearing substituted 2-pyridone motifs” (Eur J Med Chem, 2014)
Values after ≈ are worked out from the molar mass of the structure shown.

What was measured:
Escherichia coli = experiment: Antimicrobial activity against Escherichia coli MTCC-443 after 24 hrs by broth dilution method; format: functional; conditions: MTCC-443, 24 h
Method in brief: (§1)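 NCCLS broth dilution in Mueller Hinton broth with 2% DMSO as vehicle. Primary screen at 1000, 500 and 250 µg/mL; actives retested at 200 to 6.25 µg/mL. Inoculum 10⁶ CFU/mL, set by turbidity. Incubated 24 h at 37 °C; growth read visually and spectrophotometrically. MIC is the lowest concentration arresting growth. Chloramphenicol was the positive control; DMSO and water were negative controls.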

Pseudomonas aeruginosa = experiment: Antimicrobial activity against Pseudomonas aeruginosa MTCC-1688 after 24 hrs by broth dilution method; format: functional; conditions: MTCC-1688, 24 h; method in brief: as §1
Staphylococcus aureus [1] = experiment: Antimicrobial activity against Staphylococcus aureus MTCC-96 after 24 hrs by broth dilution method; format: functional; conditions: MTCC-96, 24 h; method in brief: as §1
Streptococcus pyogenes = experiment: Antimicrobial activity against Streptococcus pyogenes MTCC-442 after 24 hrs by broth dilution method; format: functional; conditions: MTCC-442, 24 h; method in brief: as §1
[2] = system: Mycobacterium tuberculosis; experiment: Antitubercular activity against Mycobacterium tuberculosis H37Rv ATCC 27294 after 5 to 8 days by BACTEC 12B method; format: functional
Vero = experiment: Cytotoxicity against african green monkey Vero cells after 72 hrs by MTS-PMS method; format: cell-based; conditions: Chlorocebus sabaeus
Method in brief: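 Vero cells in DMEM with 10% FBS at 37 °C, 5% CO2, diluted to 10^6 cells/mL. Threefold serial dilutions gave final […] to 0.12 µg/mL with 1% DMSO. Incubated 72 h, washed with HBSS, then MTS-PMS (100:20) added for 3 h; absorbance read at 490 nm. Triplicate wells, assay repeated three times. Controls set as 100% viability; IC50 taken as 50% growth inhibition.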

Staphylococcus aureus [3] = experiment: Antimicrobial activity against methicillin-resistant Staphylococcus aureus ATCC 43300 after 24 hrs by broth dilution method; format: functional; conditions: ATCC 43300, 24 h
Method in brief: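 Broth dilution per NCCLS in Mueller Hinton broth; compounds in 2% DMSO, 1000 µg/mL stock; primary screen 1000, 500, 250 µg/mL, then secondary dilutions 200 to 6.25 µg/mL. Inoculum 10⁶ CFU/mL by turbidity; 24 h at 37 °C, growth read visually and spectrophotometrically. MIC = lowest concentration arresting growth. DMSO/water negative control; chloramphenicol positive control.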

Staphylococcus aureus [4] = experiment: Ratio of ciprofloxacin MIC to compound MIC for methicillin-resistant Staphylococcus aureus ATCC 43300 after 24 hrs by broth dilution method; format: functional
Staphylococcus aureus [5] = experiment: Ratio of chloramphenicol MIC to compound MIC for methicillin-resistant Staphylococcus aureus ATCC 43300 after 24 hrs by broth dilution method; format: functional

Compound	MIC (Escherichia coli) [µg/mL]	MIC (Pseudomonas aeruginosa) [µg/mL]	MIC (Staphylococcus aureus [1]) [µg/mL]	MIC (Streptococcus pyogenes) [µg/mL]	MIC [2] [µg/mL]	IC50 (Vero) [µg/mL]	MIC (Staphylococcus aureus [3]) [µg/mL]	Ratio (Staphylococcus aureus [4])	Ratio (Staphylococcus aureus [5])
C/C(=N\NC(=O)CC#N)c1nc2ccccc2[nH]1	> 1000	> 1000	1000 (≈ 4150 µM)	1000 (≈ 4150 µM)	> 39.4				
C/C(=N\n1c(N)c(C#N)c(-c2ccc([N+](=O)[O-])cc2)c(C#N)c1=O)c1nc2ccccc2[nH]1	500 (≈ 1140 µM)	500 (≈ 1140 µM)	500 (≈ 1140 µM)	500 (≈ 1140 µM)	> 39.4				
C/C(=N\n1c(/N=C/c2ccccc2)c(C#N)c(-c2ccc([N+](=O)[O-])cc2)c(C#N)c1=O)c1nc2ccccc2[nH]1	500 (≈ 950 µM)	500 (≈ 950 µM)	500 (≈ 950 µM)	500 (≈ 950 µM)	35.2 (≈ 66.9 µM)	17.6 (≈ 33.4 µM)			
C/C(=N\n1c(/N=C/c2ccccc2O)c(C#N)c(-c2ccc([N+](=O)[O-])cc2)c(C#N)c1=O)c1nc2ccccc2[nH]1	500 (≈ 922 µM)	500 (≈ 922 µM)	500 (≈ 922 µM)	250 (≈ 461 µM)	31.6 (≈ 58.3 µM)	19.8 (≈ 36.6 µM)			
C/C(=N\n1c(/N=C/c2cccc(O)c2)c(C#N)c(-c2ccc([N+](=O)[O-])cc2)c(C#N)c1=O)c1nc2ccccc2[nH]1	500 (≈ 922 µM)	250 (≈ 461 µM)	100 (≈ 184 µM)	500 (≈ 922 µM)	30.2 (≈ 55.6 µM)	17 (≈ 31.3 µM)			
C/C(=N\n1c(/N=C/c2ccc(O)cc2)c(C#N)c(-c2ccc([N+](=O)[O-])cc2)c(C#N)c1=O)c1nc2ccccc2[nH]1	250 (≈ 461 µM)	500 (≈ 922 µM)	500 (≈ 922 µM)	250 (≈ 461 µM)	30.9 (≈ 56.9 µM)	13.7 (≈ 25.3 µM)			
C/C(=N\n1c(/N=C/c2cccc(F)c2)c(C#N)c(-c2ccc([N+](=O)[O-])cc2)c(C#N)c1=O)c1nc2ccccc2[nH]1	100 (≈ 184 µM)	250 (≈ 459 µM)	100 (≈ 184 µM)	125 (≈ 230 µM)	25.4 (≈ 46.6 µM)	23.6 (≈ 43.4 µM)			
C/C(=N\n1c(/N=C/c2ccc(F)cc2)c(C#N)c(-c2ccc([N+](=O)[O-])cc2)c(C#N)c1=O)c1nc2ccccc2[nH]1	250 (≈ 459 µM)	250 (≈ 459 µM)	250 (≈ 459 µM)	100 (≈ 184 µM)	27.1 (≈ 49.8 µM)	24.8 (≈ 45.5 µM)			
C/C(=N\n1c(/N=C/c2ccccc2Cl)c(C#N)c(-c2ccc([N+](=O)[O-])cc2)c(C#N)c1=O)c1nc2ccccc2[nH]1	100 (≈ 178 µM)	125 (≈ 223 µM)	50 (≈ 89.1 µM)	62.5 (≈ 111 µM)	2.65 (≈ 4.72 µM)	> 39.4			
C/C(=N\n1c(/N=C/c2cccc(Cl)c2)c(C#N)c(-c2ccc([N+](=O)[O-])cc2)c(C#N)c1=O)c1nc2ccccc2[nH]1	50 (≈ 89.1 µM)	62.5 (≈ 111 µM)	25 (≈ 44.6 µM)	50 (≈ 89.1 µM)	0.85 (≈ 1.52 µM)	> 39.4	> 50		
C/C(=N\n1c(/N=C/c2ccc(Cl)cc2)c(C#N)c(-c2ccc([N+](=O)[O-])cc2)c(C#N)c1=O)c1nc2ccccc2[nH]1	100 (≈ 178 µM)	100 (≈ 178 µM)	62.5 (≈ 111 µM)	50 (≈ 89.1 µM)	1.79 (≈ 3.19 µM)	> 39.4			
C/C(=N\n1c(/N=C/c2ccccc2C)c(C#N)c(-c2ccc([N+](=O)[O-])cc2)c(C#N)c1=O)c1nc2ccccc2[nH]1	250 (≈ 462 µM)	250 (≈ 462 µM)	125 (≈ 231 µM)	100 (≈ 185 µM)	9.17 (≈ 17 µM)	34.5 (≈ 63.9 µM)			
C/C(=N\n1c(/N=C/c2cccc(C)c2)c(C#N)c(-c2ccc([N+](=O)[O-])cc2)c(C#N)c1=O)c1nc2ccccc2[nH]1	100 (≈ 185 µM)	100 (≈ 185 µM)	100 (≈ 185 µM)	100 (≈ 185 µM)	2.07 (≈ 3.83 µM)	> 39.4			
C/C(=N\n1c(/N=C/c2ccc(C)cc2)c(C#N)c(-c2ccc([N+](=O)[O-])cc2)c(C#N)c1=O)c1nc2ccccc2[nH]1	250 (≈ 462 µM)	250 (≈ 462 µM)	250 (≈ 462 µM)	125 (≈ 231 µM)	6.28 (≈ 11.6 µM)	> 39.4			
COc1cccc(/C=N/c2c(C#N)c(-c3ccc([N+](=O)[O-])cc3)c(C#N)c(=O)n2/N=C(\C)c2nc3ccccc3[nH]2)c1	250 (≈ 449 µM)	500 (≈ 898 µM)	100 (≈ 180 µM)	250 (≈ 449 µM)	18 (≈ 32.3 µM)	24.2 (≈ 43.5 µM)			
COc1ccc(/C=N/c2c(C#N)c(-c3ccc([N+](=O)[O-])cc3)c(C#N)c(=O)n2/N=C(\C)c2nc3ccccc3[nH]2)cc1	500 (≈ 898 µM)	500 (≈ 898 µM)	250 (≈ 449 µM)	250 (≈ 449 µM)	23.5 (≈ 42.2 µM)	25.4 (≈ 45.6 µM)			
C/C(=N\n1c(/N=C/c2cccc([N+](=O)[O-])c2)c(C#N)c(-c2ccc([N+](=O)[O-])cc2)c(C#N)c1=O)c1nc2ccccc2[nH]1	250 (≈ 437 µM)	500 (≈ 875 µM)	250 (≈ 437 µM)	500 (≈ 875 µM)	28.3 (≈ 49.6 µM)	27.6 (≈ 48.3 µM)			
C/C(=N\n1c(/N=C/c2ccc([N+](=O)[O-])cc2)c(C#N)c(-c2ccc([N+](=O)[O-])cc2)c(C#N)c1=O)c1nc2ccccc2[nH]1	1000 (≈ 1750 µM)	1000 (≈ 1750 µM)	500 (≈ 875 µM)	500 (≈ 875 µM)	32.2 (≈ 56.4 µM)	16.1 (≈ 28.1 µM)			
C/C(=N\n1c(/N=C/c2cccc(Br)c2)c(C#N)c(-c2ccc([N+](=O)[O-])cc2)c(C#N)c1=O)c1nc2ccccc2[nH]1	25 (≈ 41.3 µM)	25 (≈ 41.3 µM)	12.5 (≈ 20.6 µM)	25 (≈ 41.3 µM)	10.3 (≈ 17 µM)	> 39.4	12.5 (≈ 20.6 µM)	2	4
C/C(=N\n1c(/N=C/c2ccc(Br)cc2)c(C#N)c(-c2ccc([N+](=O)[O-])cc2)c(C#N)c1=O)c1nc2ccccc2[nH]1	50 (≈ 82.6 µM)	50 (≈ 82.6 µM)	25 (≈ 41.3 µM)	50 (≈ 82.6 µM)	13.8 (≈ 22.8 µM)	> 39.4	6.25 (≈ 10.3 µM)	4	8
O=C(N[C@H](CO)[C@H](O)c1ccc([N+](=O)[O-])cc1)C(Cl)Cl [CHLORAMPHENICOL]	50 (≈ 155 µM)	50 (≈ 155 µM)	50 (≈ 155 µM)	50 (≈ 155 µM)			50 (≈ 155 µM)		
O=C(O)c1cn(C2CC2)c2cc(N3CCNCC3)c(F)cc2c1=O [CIPROFLOXACIN]	25 (≈ 75.4 µM)		50 (≈ 151 µM)	50 (≈ 151 µM)					
NNC(=O)c1ccncc1 [ISONIAZID]					0.24 (≈ 1.75 µM)				
